This is an account of results in ChEMBL document CHEMBL1128308, “Synthesis and antiinflammatory activity of certain 5,6,7,8-tetrahydroquinolines and related compounds” (J Med Chem, 1995).

For orientation: ED50 means the dose at which the effect has come halfway, by size or by number of responders. The term IC50 denotes the concentration that gives 50% inhibition. A higher IC50 goes with lower potency.

Test [1] has as its system Rattus norvegicus. Briefly: Anti-inflammatory activity by rat carrageenan edema assay. (3h edema). The test is classed as functional. In outline: (§1)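 Groups of six male Sprague-Dawley rats (150-165 g) were dosed po in 0.5% methyl cellulose. One hour later, 0.1 mL of 1% carrageenan was injected subplantar into the right hind paw. Edema was taken as the 3 h paw volume minus the zero-time volume and expressed as percent change versus vehicle; screening dose was 50 mg/kg po.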
(The carrageenan paw model is a standard test of acute inflammation.)

For test [2], the target named is T1, Polyunsaturated fatty acid 5-lipoxygenase (Rattus norvegicus) (UniProt P12527).
T1 sequence (whole entry): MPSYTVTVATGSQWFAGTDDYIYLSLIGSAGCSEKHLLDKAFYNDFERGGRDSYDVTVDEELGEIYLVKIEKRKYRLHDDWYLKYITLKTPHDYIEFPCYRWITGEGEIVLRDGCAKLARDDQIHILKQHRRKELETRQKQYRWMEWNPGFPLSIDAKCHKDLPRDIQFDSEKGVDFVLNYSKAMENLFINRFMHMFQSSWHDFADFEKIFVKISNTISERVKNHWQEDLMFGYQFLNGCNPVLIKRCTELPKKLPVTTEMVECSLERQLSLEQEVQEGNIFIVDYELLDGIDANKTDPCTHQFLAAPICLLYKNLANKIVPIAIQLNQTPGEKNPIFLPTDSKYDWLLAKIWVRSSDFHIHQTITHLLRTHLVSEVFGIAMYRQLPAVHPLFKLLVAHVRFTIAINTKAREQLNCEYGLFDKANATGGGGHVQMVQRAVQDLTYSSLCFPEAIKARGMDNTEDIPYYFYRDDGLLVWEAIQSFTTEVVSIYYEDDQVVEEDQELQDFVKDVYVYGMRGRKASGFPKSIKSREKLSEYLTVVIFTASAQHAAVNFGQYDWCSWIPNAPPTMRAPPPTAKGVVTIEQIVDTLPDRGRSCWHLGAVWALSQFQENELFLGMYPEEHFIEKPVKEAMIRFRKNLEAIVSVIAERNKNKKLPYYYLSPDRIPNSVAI

The target in test [3] is T1, Polyunsaturated fatty acid 5-lipoxygenase (Rattus norvegicus). This is another data set of the same source.
For test [4], the species on record is Rattus norvegicus. Briefly: Anti-inflammatory activity by rat adjuvant Arthritis assay..
Test [5] addresses T1, Polyunsaturated fatty acid 5-lipoxygenase (Rattus norvegicus). Briefly: Inhibition of 5-lipoxygenase pathway in rat polymorphonuclear assay (inhibition of 5-HETE formation). The method, boiled down:
(§2)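 Rat polymorphonuclear leucocytes at 10^7 cells/mL in HBSS (Mg2+, Ca2+, 10 mM cysteine) were preincubated with compound, added in DMSO, for 10 min at 37 °C with shaking. Radiolabeled eicosanoids (5-HETE for the 5-LO pathway, TXB2 for the CO pathway) were separated by HPLC and detected with an in-line radioactivity detector. Results are given as percent change at 10 µM or 50 µM.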

For test [6] the target is unchanged. The experiment in a line: Inhibition of 5-lipoxygenase pathway in rat polymorphonuclear assay, by ability to inhibit formation of LTB4 AT 10 uM.
Test [7] has as its target T2, Polyunsaturated fatty acid 5-lipoxygenase (Rattus norvegicus, UniProt P12527).
T2 sequence (P12527 whole entry): T1 sequence (whole entry)
Briefly: 5-lipoxygenase inhibitory activity against rat polymorphonuclear leucocytes from female wistar rat, by using 5-HETE. The method, boiled down:
as §2

Test [8] has as its target T2, Polyunsaturated fatty acid 5-lipoxygenase. Briefly: 5-lipoxygenase inhibitory activity against rat polymorphonuclear leucocytes from female wistar rat, by using LTB4.
The target of test [9] is T3, Cyclooxygenase (Rattus norvegicus, UniProt P35355+Q63921).
T3 sequence (P35355 whole entry): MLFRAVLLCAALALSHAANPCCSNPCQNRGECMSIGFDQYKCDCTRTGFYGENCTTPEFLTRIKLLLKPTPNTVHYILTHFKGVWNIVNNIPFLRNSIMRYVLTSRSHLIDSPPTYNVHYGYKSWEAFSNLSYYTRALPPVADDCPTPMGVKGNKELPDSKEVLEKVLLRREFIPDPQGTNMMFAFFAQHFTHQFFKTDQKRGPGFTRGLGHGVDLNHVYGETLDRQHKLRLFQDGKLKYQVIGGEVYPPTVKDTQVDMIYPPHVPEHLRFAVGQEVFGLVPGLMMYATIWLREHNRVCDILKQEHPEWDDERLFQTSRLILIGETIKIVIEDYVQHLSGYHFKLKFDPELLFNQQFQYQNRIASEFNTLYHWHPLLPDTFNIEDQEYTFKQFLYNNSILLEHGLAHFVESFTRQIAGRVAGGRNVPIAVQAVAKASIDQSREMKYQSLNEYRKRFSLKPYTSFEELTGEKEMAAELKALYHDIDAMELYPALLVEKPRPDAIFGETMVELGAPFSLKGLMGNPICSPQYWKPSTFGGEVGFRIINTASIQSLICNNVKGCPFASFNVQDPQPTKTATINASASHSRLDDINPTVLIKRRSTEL
T3 sequence (Q63921 whole entry): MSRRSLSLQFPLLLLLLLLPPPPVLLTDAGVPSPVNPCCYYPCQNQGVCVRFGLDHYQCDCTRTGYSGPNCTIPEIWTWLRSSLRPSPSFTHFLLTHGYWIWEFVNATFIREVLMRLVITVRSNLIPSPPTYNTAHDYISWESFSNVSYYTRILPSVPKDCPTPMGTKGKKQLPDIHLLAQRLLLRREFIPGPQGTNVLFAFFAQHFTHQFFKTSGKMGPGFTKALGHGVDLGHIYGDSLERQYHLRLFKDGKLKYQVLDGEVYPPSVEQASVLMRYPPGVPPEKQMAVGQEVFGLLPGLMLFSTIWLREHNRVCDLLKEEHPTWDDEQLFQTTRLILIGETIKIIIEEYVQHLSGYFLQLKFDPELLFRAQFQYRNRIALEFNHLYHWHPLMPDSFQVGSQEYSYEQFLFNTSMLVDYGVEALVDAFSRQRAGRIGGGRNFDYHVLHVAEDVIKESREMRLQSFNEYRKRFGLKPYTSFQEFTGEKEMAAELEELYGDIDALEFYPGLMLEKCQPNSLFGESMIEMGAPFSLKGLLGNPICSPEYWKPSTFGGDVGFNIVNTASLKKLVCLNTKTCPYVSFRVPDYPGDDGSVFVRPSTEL
Briefly: Prostaglandin G/H synthase Inhibitory activity against rat polymorphonuclear leucocytes from female wistar rat, by using PGE-2.

Test [10] deals with T3, Cyclooxygenase. The experiment in a line: Prostaglandin G/H synthase Inhibitory activity against rat polymorphonuclear leucocytes from female wistar rat, by using TXB2. In outline:
as §2

Test [11] concerns Rattus norvegicus. Briefly: Antiinflammatory activity by rat Carrageenan edema assay at 50 mg/kg peroral administration (3h edema). The test is classed as functional. The settings on record: route oral. The method, boiled down:
as §1

Test [12] relates to Rattus norvegicus. The experiment in a line: Anti-inflammatory activity by rat carrageenan edema assay (3h edema). The test is classed as functional. In outline: as §1
The species named for test [13] is Rattus norvegicus. Briefly: Anti-inflammatory activity by rat adjuvant Arthritis assay (uninjected paw at day 16).
The subject of test [14] is Rattus norvegicus. The experiment in a line: Antiinflammatory activity by rat adjuvant arthritis assay at 30 mg/kg peroral administration (uninjected paw at day 16). The settings on record: route oral.
Test [15] has as its target T1, Polyunsaturated fatty acid 5-lipoxygenase (Rattus norvegicus). The experiment in a line: Inhibition of 5-lipoxygenase pathway was evaluated in rat polymorphonuclear assay by compound (50 uM) ability to inhibit formation of 5-HETE. The method, boiled down:
as §2

The species entered for test [16] is Rattus norvegicus. Briefly: Anti-inflammatory activity by rat acute gastric irritation assay, activity is expressed as Ulcerogenic dose (UD50). The test is classed as functional, Stomach. In outline:
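Male Sprague-Dawley rats (190-220 g) were fasted for 18 h, then given compound in 0.5% Tween 80 by gastric intubation at 1 mL/100 g, with groups of 8 scored blind. At 4 h, gastric irritation was scored 0-3: 0 none, 1 redness, 2 ≤5 lesions, 3 >5 lesions. The ulcerogenic dose is the dose at which 50% of rats had at least one lesion.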

Test [17] has as its target T1, Polyunsaturated fatty acid 5-lipoxygenase (Rattus norvegicus). The source holds these as a separate data set.
The target of test [18] is Cyclooxygenase (Rattus norvegicus) (UniProt P35355+Q63921).

Some results are limits rather than exact numbers.

On to `NC1=NN(c2cccc(C(F)(F)F)c2)CC1` [BW-755C], for which the ED50 in the test on Rattus norvegicus [1] was 72 mg/kg; in the test listed under Rattus norvegicus [4] it was 38 mg/kg. In addition, the results for the half-inhibitory concentration (IC50) in test [2] and in test [3] were 10 µM and 11 µM, respectively.

Turning to `Cc1ccc(C(O)c2nc3c(cc2C)CCCCC3)cc1` (stereo not given), the Change in test [5] is -49%; in test [6], -43%; in the test on Rattus norvegicus [11] it was -58%; in the test on Rattus norvegicus [14], -49%. The IC50 in [7] is 27 µM; in [8], 14 µM; against Cyclooxygenase [9], greater than 50 µM; at Cyclooxygenase [10] it was 33 µM. The results for the ED50 in the test on Rattus norvegicus [12] and in the test listed under Rattus norvegicus [13] were 40 mg/kg and 30 mg/kg, respectively.

`Cc1ccc(/C=C2\CCCc3cc(C)cnc32)cc1`: the Change in test [15] is -28%; in the test with Rattus norvegicus [11] it was -47%; in the test on Rattus norvegicus [14] it was 17%.

In the test listed under Rattus norvegicus [16], `CC(C)Cc1ccc(C(C)C(=O)O)cc1` (stereo not given) [IBUPROFEN] had a UD50 of 42 mg/kg. Moreover, the IC50 in test [17] and in [3] was greater than 50 µM each time. In the test filed under Rattus norvegicus [4], the median effective dose (ED50) was found to be 95 mg/kg.

Consider `COc1ccc2cc([C@H](C)C(=O)O)ccc2c1`, for which the 50% inhibitory concentration (IC50) in test [2] is greater than 100 µM; in test [3], greater than 100 µM; in [18] it was 0.1 µM.

Turning to `CC(c1cc2ccccc2s1)N(O)C(N)=O` (stereo not given), the half-inhibitory concentration (IC50) in [2] stood at 0.3 µM; in test [3], 0.4 µM; in test [18] it was 16 µM.

Turning to `COc1cc(/C=C2\CCCc3c(C)ccnc32)ccc1OC(C)=O`, the Change in [15] was -100%; with Rattus norvegicus [11], -45%; in the test with Rattus norvegicus [14], 23%.
